In brackets after ≈: the same amount, converted by molar mass. Square brackets hold non-standard residues; d marks the D form. Peptide text beside a SMILES is read from it. Gly(N-(CH2)6NH2) = NCCCCCCNCC(=O)O; Nspe = C[C@H](NCC(=O)O)c1ccccc1; NhArg = N=C(N)NCCCCNCC(=O)O; Nphe = O=C(O)CNCc1ccccc1
What was measured:
[1] = Cytotoxicity against human HaCaT cells assessed as reduction in cell viability pretreated for 1 hr followed by DMEM addition measured after 24 hrs by alamar blue assay; type: cell-based; conditions: read-out: ED50
Outline: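 HaCaT keratinocytes are grown in DMEM high glucose with 10% FBS and 1% P/S and seeded at 2x10^4 cells/well 24 h before treatment. Compound dilution series run 2–100 µM (5 mM DMSO stocks) in 50 µL for 1 h, then medium is added for 24 h at 37 °C, 5% CO2. alamarBlue is read after 1 h (Ex 540/Em 620). Triplicate, ≥2 occasions; ED50 from dose-response; amphotericin B positive control.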

[2] = Selectivity index, ratio of ED50 for human HaCaT cells to MIC for Pseudomonas aeruginosa PAO1 ATCC 15692; type: toxicity; conditions: read-out: Selectivity Index
[3] = Selectivity index, ratio of ED50 for human HaCaT cells to MIC for Staphylococcus aureus 3R7089 strain Oxford/ATCC 9144; type: toxicity; conditions: read-out: Selectivity Index
[4] = Selectivity index, ratio of ED50 for human HepG2 cells to MIC for Escherichia coli K-12 W3110 ATCC 27325; type: toxicity; conditions: read-out: Selectivity Index
[5] = test system: Staphylococcus epidermidis; assay: Antibacterial activity against Staphylococcus epidermidis clinical isolate incubated for 16 hrs under shaking condition; type: functional
Outline: (§1)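 Broth microdilution (Andrews method) in Iso-sensitest broth. Overnight cultures are adjusted to A650 0.07 (0.5 McFarland) and diluted ten-fold. Compounds come from 5 mM DMSO stocks, 2-fold serially diluted, final 2–100 μM in a 1:1 inoculum:compound mix. Incubation is 37 °C for 16 h with shaking. MIC is the lowest concentration giving complete growth inhibition, read by absorbance; triplicate.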

Staphylococcus aureus = assay: Antibacterial activity against Staphylococcus aureus 3R7089 strain Oxford/ATCC 9144 incubated for 16 hrs under shaking condition; type: functional; conditions: 3R7089 strain Oxford/ATCC 9144, 16 h; outline: as §1
Pseudomonas aeruginosa = assay: Antibacterial activity against Pseudomonas aeruginosa PAO1 ATCC 15692 incubated for 16 hrs under shaking condition; type: functional; conditions: PAO1 ATCC 15692, 16 h; outline: as §1
[6] = Selectivity index, ratio of ED50 for human HaCaT cells to MIC for Escherichia coli K-12 W3110 ATCC 27325; type: toxicity; conditions: read-out: Selectivity Index
[7] = Selectivity index, ratio of ED50 for human HepG2 cells to MIC for Staphylococcus epidermidis clinical isolate; type: toxicity; conditions: read-out: Selectivity Index
[8] = Selectivity index, ratio of ED50 for human HepG2 cells to MIC for Pseudomonas aeruginosa PAO1 ATCC 15692; type: toxicity; conditions: read-out: Selectivity Index
[9] = Cytotoxicity against human HepG2 cells assessed as reduction in cell viability pretreated for 1 hr followed by DMEM addition measured after 24 hrs by alamar blue assay; type: cell-based; conditions: read-out: ED50
Outline: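 HepG2 cells are kept in DMEM high glucose with 10% heat-inactivated FBS and 1% P/S at 37 °C, 5% CO2, and seeded at 2x10^4 cells/well one day ahead. They are exposed to compounds (100 to 3 µM, from 5 mM DMSO stocks) in 50 µL for 1 h. Medium is then added and cells incubated 24 h. alamarBlue is read after 2 h (Ex 560/Em 600). Triplicate on ≥2 occasions; ED50 from dose-response; DMSO negative control.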

[10] = Selectivity index, ratio of ED50 for human HaCaT cells to MIC for Staphylococcus epidermidis clinical isolate; type: toxicity; conditions: read-out: Selectivity Index
[11] = Selectivity index, ratio of ED50 for human HepG2 cells to MIC for Staphylococcus aureus 3R7089 strain Oxford/ATCC 9144; type: toxicity; conditions: read-out: Selectivity Index

Work on `C[C@@H](c1ccccc1)N(CC(N)=O)C(=O)CN(C(=O)CN(CCCCCCN)C(=O)CN(C(=O)CN(C(=O)CNCCCCCCN)[C@@H](C)c1ccccc1)[C@@H](C)c1ccccc1)[C@@H](C)c1ccccc1` yielded a CC50 at 24 h [1] of over 100 µM, a selectivity ratio [2] of 1 and a selectivity ratio [3] of 1. The selectivity ratio [4] was 1, the MIC [5] was 25 µM (≈ 24.4 µg/mL) and the MIC (Staphylococcus aureus) was over 100 µM. It also gave an MIC (Pseudomonas aeruginosa) of over 100 µM, a selectivity ratio [6] of 1 and a selectivity ratio [7] of 4. It also gave a selectivity ratio [8] of 1, a CC50 at 24 h [9] of over 100 µM and a selectivity ratio [10] of 4. The selectivity ratio [11] was 1.

In the case of `NCCCCNCC(=O)N(CC(=O)N(CC(=O)N(CCCCN)CC(=O)N(CC(=O)N(CC(=O)N(CCCCN)CC(=O)N(CC(=O)N(CC(N)=O)Cc1cccc(F)c1)Cc1cccc(F)c1)Cc1cccc(F)c1)Cc1cccc(F)c1)Cc1cccc(F)c1)Cc1cccc(F)c1`, the selectivity ratio [2] is reported as 3, the selectivity ratio [3] is reported as 11 and the selectivity ratio [4] is reported as 3. It also gave a selectivity ratio [6] of 5, a selectivity ratio [7] of 22 and a selectivity ratio [8] of 2. The selectivity ratio [10] was 32 and the selectivity ratio [11] was 7.

In the case of `NCCCCNCC(=O)N(CC(=O)N(CC(=O)N(CCCCN)CC(=O)N(CC(=O)N(CC(=O)N(CCCCN)CC(=O)N(CC(=O)N(CC(N)=O)Cc1ccccc1)Cc1ccccc1)Cc1ccccc1)Cc1ccccc1)Cc1ccccc1)Cc1ccccc1`, the CC50 at 24 h [1] is reported as over 100 µM, the selectivity ratio [2] is reported as 1 and the selectivity ratio [3] is reported as 4. The selectivity ratio [4] was 2, the MIC (Pseudomonas aeruginosa) was over 100 µM and the selectivity ratio [6] was 2. The selectivity ratio [7] was 17, the selectivity ratio [8] was 1 and the CC50 at 24 h [9] was over 100 µM. The selectivity ratio [10] was 17 and the selectivity ratio [11] was 4.

Work on `NCCCCNCC(=O)N(CC(=O)N(CC(=O)N(CCCCN)CC(=O)N(CC(=O)N(CC(=O)N(CCCCN)CC(=O)N(CC(=O)N(CC(=O)N(CCCCN)CC(=O)N(CC(=O)N(CC(N)=O)Cc1cccc(F)c1)Cc1cccc(F)c1)Cc1cccc(F)c1)Cc1cccc(F)c1)Cc1cccc(F)c1)Cc1cccc(F)c1)Cc1cccc(F)c1)Cc1cccc(F)c1` yielded a selectivity ratio [2] of 1, a selectivity ratio [3] of 4 and a selectivity ratio [4] of 1. The selectivity ratio [6] was 1, the selectivity ratio [7] was 6 and the selectivity ratio [8] was 1. The selectivity ratio [10] was 8 and the selectivity ratio [11] was 3.

`NCCCCCCNCC(=O)N(CC(=O)N(CC(=O)N(CCCCCCN)CC(=O)N(CC(=O)N(CC(N)=O)Cc1ccccc1)Cc1ccccc1)Cc1ccccc1)Cc1ccccc1` (H-[Gly(N-(CH2)6NH2)][Nphe][Nphe][Gly(N-(CH2)6NH2)][Nphe][Nphe]-NH2) gave a CC50 at 24 h [1] of over 100 µM, a selectivity ratio [2] of 1 and a selectivity ratio [3] of 1. For the same compound, the selectivity ratio [4] was 1, the MIC [5] was over 100 µM and the MIC (Staphylococcus aureus) was over 100 µM. It also gave an MIC (Pseudomonas aeruginosa) of over 100 µM, a selectivity ratio [6] of 1 and a selectivity ratio [7] of 1. It also gave a selectivity ratio [8] of 1, a CC50 at 24 h [9] of over 100 µM and a selectivity ratio [10] of 1. For the same compound, the selectivity ratio [11] was 1.

For `NCCCCCCNCC(=O)N(CC(=O)N(CC(=O)N(CCCCCCN)CC(=O)N(CC(=O)N(CC(=O)N(CCCCCCN)CC(=O)N(CC(=O)N(CC(N)=O)Cc1ccccc1)Cc1ccccc1)Cc1ccccc1)Cc1ccccc1)Cc1ccccc1)Cc1ccccc1` (H-[Gly(N-(CH2)6NH2)][Nphe][Nphe][Gly(N-(CH2)6NH2)][Nphe][Nphe][Gly(N-(CH2)6NH2)][Nphe][Nphe]-NH2), the CC50 at 24 h [1] was over 100 µM, the selectivity ratio [2] was 1 and the selectivity ratio [3] was 17. It also gave a selectivity ratio [4] of 2, an MIC [5] of 3 µM (≈ 4.11 µg/mL) and an MIC (Staphylococcus aureus) of 6 µM (≈ 8.21 µg/mL). The MIC (Pseudomonas aeruginosa) was over 100 µM, the selectivity ratio [6] was 2 and the selectivity ratio [7] was 33. It also gave a selectivity ratio [8] of 1, a CC50 at 24 h [9] of over 100 µM and a selectivity ratio [10] of 33. It also gave a selectivity ratio [11] of 17.

For `NCCCCCCNCC(=O)N(CC(=O)N(CC(=O)N(CCCCCCN)CC(=O)N(CC(=O)N(CC(=O)N(CCCCCCN)CC(=O)N(CC(=O)N(CC(=O)N(CCCCCCN)CC(=O)N(CC(=O)N(CC(N)=O)Cc1ccccc1)Cc1ccccc1)Cc1ccccc1)Cc1ccccc1)Cc1ccccc1)Cc1ccccc1)Cc1ccccc1)Cc1ccccc1` (H-[Gly(N-(CH2)6NH2)][Nphe][Nphe][Gly(N-(CH2)6NH2)][Nphe][Nphe][Gly(N-(CH2)6NH2)][Nphe][Nphe][Gly(N-(CH2)6NH2)][Nphe][Nphe]-NH2), the CC50 at 24 h [1] was over 100 µM, the selectivity ratio [2] was 1 and the selectivity ratio [3] was 50. The selectivity ratio [4] was 8, the MIC [5] was 6 µM (≈ 10.9 µg/mL) and the MIC (Staphylococcus aureus) was 2 µM (≈ 3.64 µg/mL). The MIC (Pseudomonas aeruginosa) was over 100 µM, the selectivity ratio [6] was 8 and the selectivity ratio [7] was 17. The selectivity ratio [8] was 1, the CC50 at 24 h [9] was over 100 µM and the selectivity ratio [10] was 17. It also gave a selectivity ratio [11] of 50.

For `C[C@@H](c1ccccc1)N(CC(N)=O)C(=O)CN(C(=O)CN(CCCCNC(=N)N)C(=O)CN(C(=O)CN(C(=O)CN(CCCCNC(=N)N)C(=O)CN(C(=O)CN(C(=O)CN(CCCCNC(=N)N)C(=O)CN(C(=O)CN(C(=O)CNCCCCNC(=N)N)[C@@H](C)c1ccccc1)[C@@H](C)c1ccccc1)[C@@H](C)c1ccccc1)[C@@H](C)c1ccccc1)[C@@H](C)c1ccccc1)[C@@H](C)c1ccccc1)[C@@H](C)c1ccccc1` (H-[NhArg][Nspe][Nspe][NhArg][Nspe][Nspe][NhArg][Nspe][Nspe][NhArg][Nspe][Nspe]-NH2), the CC50 at 24 h [1] was 20 µM, the selectivity ratio [2] was 2 and the selectivity ratio [3] was 20. It also gave a selectivity ratio [4] of 2, a selectivity ratio [6] of 3 and a selectivity ratio [7] of 12. It also gave a selectivity ratio [8] of 1, a selectivity ratio [10] of 20 and a selectivity ratio [11] of 12.

`CC(c1ccccc1)N(CC(=O)N(CCCCN)CC(=O)N(CC(=O)N(CC(=O)N(CCCCN)CC(=O)N(CC(=O)N(CC(N)=O)[C@@H](C)c1ccccc1)Cc1ccc(F)cc1)C(C)c1ccccc1)Cc1ccc(F)cc1)C(=O)CN(Cc1ccc(F)cc1)C(=O)CNCCCCN` (single isomer, unassigned) showed a CC50 at 24 h [1] of 52 µM, a selectivity ratio [3] of 17 and an MIC [5] of 2 µM (≈ 2.76 µg/mL). For the same compound, the MIC (Staphylococcus aureus) was 3 µM (≈ 4.14 µg/mL), the selectivity ratio [6] was 2 and the selectivity ratio [7] was 18. For the same compound, the CC50 at 24 h [9] was 36 µM, the selectivity ratio [10] was 26 and the selectivity ratio [11] was 12.

Work on `CC(c1ccccc1)N(CC(=O)N(CCN)CC(=O)N(CC(=O)N(CC(=O)N(CCN)CC(=O)N(CC(=O)N(CC(N)=O)[C@@H](C)c1ccccc1)[C@@H](C)c1ccccc1)C(C)c1ccccc1)[C@@H](C)c1ccccc1)C(=O)CN(C(=O)CNCCN)C(C)c1ccccc1` (single isomer, unassigned) yielded a CC50 at 24 h [1] of over 100 µM, a selectivity ratio [2] of 1 and a selectivity ratio [3] of 50. The selectivity ratio [4] was 4, the MIC (Staphylococcus aureus) was 2 µM (≈ 2.57 µg/mL) and the MIC (Pseudomonas aeruginosa) was over 100 µM. It also gave a selectivity ratio [6] of 4, a selectivity ratio [7] of 8 and a selectivity ratio [8] of 1. For the same compound, the CC50 at 24 h [9] was over 100 µM, the selectivity ratio [10] was 8 and the selectivity ratio [11] was 50.

Work on `CC(c1ccccc1)N(CC(=O)N(CCCCN)CC(=O)N(CC(=O)N(CC(=O)N(CCCCN)CC(=O)N(CC(=O)N(CC(N)=O)[C@@H](C)c1ccccc1)[C@@H](C)c1ccccc1)Cc1ccc(F)cc1)Cc1ccc(F)cc1)C(=O)CN(C(=O)CNCCCCN)[C@@H](C)c1ccccc1` (single isomer, unassigned) yielded a CC50 at 24 h [1] of 65 µM, a selectivity ratio [2] of 3 and a selectivity ratio [3] of 22. The selectivity ratio [4] was 3, the MIC [5] was 2 µM (≈ 2.75 µg/mL) and the MIC (Staphylococcus aureus) was 3 µM (≈ 4.13 µg/mL). It also gave a selectivity ratio [6] of 5, a selectivity ratio [7] of 22 and a CC50 at 24 h [9] of 43 µM. It also gave a selectivity ratio [10] of 33 and a selectivity ratio [11] of 14.

In the case of `C[C@H](c1ccccc1)N(CC(N)=O)C(=O)CN(C(=O)CN(CCCCN)C(=O)CN(C(=O)CN(C(=O)CN(CCCCN)C(=O)CN(C(=O)CN(C(=O)CNCCCCN)[C@H](C)c1ccccc1)[C@@H](C)c1ccccc1)[C@H](C)c1ccccc1)[C@@H](C)c1ccccc1)[C@H](C)c1ccccc1` (stereo in doubt), the CC50 at 24 h [1] is reported as over 100 µM, the selectivity ratio [2] is reported as 1 and the selectivity ratio [3] is reported as 50. The selectivity ratio [4] was 8, the MIC (Staphylococcus aureus) was 2 µM (≈ 2.74 µg/mL) and the MIC (Pseudomonas aeruginosa) was over 100 µM. The selectivity ratio [6] was 8, the selectivity ratio [7] was 50 and the selectivity ratio [8] was 1. The CC50 at 24 h [9] was over 100 µM, the selectivity ratio [10] was 50 and the selectivity ratio [11] was 50.
